From the EternaBench riboswitch data

System: MS2 coat protein
Experiment: apparent Kd, MS2 coat protein; higher = weaker binding; RNA-MaP array; FMN 200 µM where present
In short: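 SNAP-549-labelled MS2 coat protein, doubled from 0.7 or 1.5 nM to 3 µM, was titrated over designs transcribed by stalled E. coli RNA polymerase on Illumina sequencing-chip clusters. Titrations were run without and then with constant ligand in 100 mM Tris-HCl pH 7.5, 80 mM KCl, 4 mM MgCl2, BSA, DTT, yeast tRNA and Tween-20. The apparent Kd is the median of filtered per-cluster fits to green signal normalised to red-channel RNA signal and control-cluster median Fmax.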

[1] = designed as: OFF switch for flavin mononucleotide, no ligand
[2] = ligand present: flavin mononucleotide, designed as: OFF switch for flavin mononucleotide
[3] = designed as: ON switch for flavin mononucleotide, no ligand
[4] = ligand present: flavin mononucleotide, designed as: ON switch for flavin mononucleotide

| Sequence | apparent Kd [1] [nM] | apparent Kd [2] [nM] | apparent Kd [3] [nM] | apparent Kd [4] [nM] |
| --- | --- | --- | --- | --- |
| UACAGACAUGAGGAUCACCCAUGUGAGGAUAUCGAUAACGAUAAAAUAAUAUAAACAACGAGAAGGCACAGCAU | 34.3 | 40.3 | – | – |
| GGCAUACAUGAGGAUCACCCAUGUAACCUGCACUAAGGAUAUGGCGUGGCCCAUGGCUACCCAGAAGGUAGAUAAA | – | – | 136 | 195 |
| CGGCGCUGUUGAGAGGAUAUGCGGUGAUGGACAUGAGGAUCACCCAUGUUAGCGAUAGCAUUACGGUAGAAGGCUCUACAGCUGU | – | – | 28.1 | 16.7 |
| CCUAGUGUGCAGAAGGAGAGUUAACUGCCCGUCGAUGGACUGCACAGAGCUCUAGGAUAUGCACAUGAGGAUCACCCAUGUGCU | 6.53 | 7.76 | – | – |
| GAACCUAAGUUAGGAUAUGUCUAAGAAAGCUGACAUGAGGAUCACCCAUGUGAAUGCAAAGAAUGGCAGAAGGGAUAUGGGUGG | – | – | 73 | 76.8 |
| AUUUUGUGAGGAUAUUAGUUGUAGAAAAUUGUUAGUAUAGCUGAGAAGGCACAUGAGGAUCACCCAUGUACAUC | 18 | 57.9 | – | – |
| UAUUAACAUGUAGGAUAUCUGCACGAUUAGUGCAGAGAAGGACAUGAGGAUCACCCAUGUAGAUCAUAAUAAUUUAAUUUAAUU | 133 | 422 | – | – |
| AACUCUGAGAAGGAUAUACAGUGCGAAAGGACAGUAGAAGGUUUCACAUGAGGAUCACCCAUGUCGAAUAGUGA | 24.7 | 33.8 | – | – |
| AAAAAACAUGAGGAUCACCCAUGUCCAAAAAAAAAAGGAUAUGCAAAAAAAAAAAAAAAAGCAGAAGGUUUAAAAA | – | – | 68.4 | 74.7 |
| GGUCAUCAAGUCAGGAUAUCGUCUGGUCGAUCAGGCGAGAAGGGACAUGAGGAUCACCCAUGUCGACUCAUCAG | 28.7 | 127 | – | – |
| UUGGACGUCGUAGGAUAUGUAGGAUAUUCCUACAUGAGGAUCACCCAUGUUGACAUGGAAGAAGGGCAGAAGGACGAUGUCCAU | – | – | 548 | 8.38 |
| AAAAGGUCAGGAUAUGCGAGCGGCAGGGAGGCAGGUCGGUGGCAGAAGGGACAUGAGGAUCACCCAUGUUAAAA | 35 | 34.1 | – | – |
| CUUCGACAUGAGGAUCACCCAUGUCAGGAUAUUGUUUAUCUGGUUUUUUACAGAUAUACAAGAAGGGAUGUGUU | 27.5 | 24.6 | – | – |
| GUAGCAUACCGAGGAUAUUCAUAUAAUAAGUAAACAUGAGGAUCACCCAUGUAGCGAAAGCCUUGGGAGAAGGCGGAAUGCUAC | – | – | 346 | 52 |
| GGAUCGAGUGUGAGGAUAUGCUGGUCGUAAGAUCAGCAGAAGGCACAUGAGGAUCACCCAUGUGAAAACGGUCC | 24.7 | 164 | – | – |
| ACAUUGAUUGUGAGGAUAUCGAUGUGAUGGUAUGUCGAGAAGGCACAUGAGGAUCACCCAUGUGGGUGUGGGCA | 259 | 292 | – | – |
| GUAAGCGUAGGAUAUACAUGAGGAUCACCCAUGUCAGUUUUGCACUCUCGGGUGUGCUGUAGAAGGGCGUUACU | 172 | 208 | – | – |
| AGAUUCAUGGCCCGUUCGGGCUCACAUGAGGAUCACCCAUGUGAGGAUAUGACGUACCUGACUCGUCAGAAGGCGCAUGCGAAU | 7.41 | 13.7 | – | – |
| CGAACUAAGUAGAAGGCAGUCUUAAAAUAGGACUGAGGAUAUACAUGAGGAUCACCCAUGUACUCCUUUAAUAAGUUUGAAAUA | 5.31 | 5.38 | – | – |

| Sequence | apparent Kd [1] [nM] | apparent Kd [2] [nM] | apparent Kd [3] [nM] | apparent Kd [4] [nM] |
| --- | --- | --- | --- | --- |
| CGAAGAAAGUAGAAGGCAGUCUUAAAAUAGGACUGAGGAUAUACAUGAGGAUCACCCAUGUACUCCUUUAAUAUCUUUGAAAUA | 5.5 | 5.25 | – | – |
| GCUCUAUGCUAGAAGGCGUGAAACAUGAGGAUCACCCAUGUCAGAGAUAUGAGGAUAUGGCAUAGAGCAAAAGACGGAAACGUC | – | – | 18.7 | 5.25 |
| GUGUAGAUAGGAUAUGCUUUGAGCCUACGAAAGUACGCUCGACAUGAGGAUCACCCAUGUAGAAGGGUUUACAC | 119 | 58.9 | – | – |
| ACAUACAUUCGAGGAUAUCGGUGAUUAAUUUUACGAGAAGGCGAUAAAAGAUAUAAAAUUUUAGACAUGAGGAUCACCCAUGUA | – | – | 28.6 | 27.1 |
| GGAUAGGACAGAGGAUAUACGUGCUAGAGAUACUCGCAAAAUUUCCUCACAUGAGGAUCACCCAUGUAGAAGGCUGUCCUAUCG | 93 | 436 | – | – |
| AUUAUUGACGAAGGAUAUGGAUACAUGAGGAUCACCCAUGUAUAAUUUGUGAUCAUAUAUAUGAUCCAGAAGGUCGUUGUUUAU | 41 | 63.8 | – | – |
| CAAACCAGAGGAUAUGCGCAUAGAUCAGACUUUGUUUCUGAACAUGAGGAUCACCCAUGUAGAAGGCUGUAAAC | 25.5 | 24.4 | – | – |
| UUAAAUCAUGUAGGAUAUGCAUGGCGAAGCUACGCAGAAGGACAUGAGGAUCACCCAUGUUCGAGGGUCUGAGUACAGAUCCAA | 23.6 | 123 | – | – |
| CUCUAGCUCACAGGAUAUGGGUGUCGACGAUGCCCAGAAGGGUGAUUUGGCACAUGAGGAUCACCCAUGUGGGCGCUUGAAUAU | – | – | 44.5 | 94.3 |
| UAACAGACGCCUUACAUGAGGAUCACCCAUGUGGCCUUAACCAGAAGGCCCGGAAGAUGACUCAGGGAGGAUAUGGUUUAACAG | – | – | 349 | 57.3 |
| UUGCGGUAGGAGAAGGACAGAGGCGGAAACACAAACAUGAGGAUCACCCAUGUAGGAUAUCCUACCUAACGCGGAUACCUCCAG | 14 | 39.6 | – | – |
| GCUACGUCAGGAUAUCUGAUGUCUAACUUCGGUUAGACAUCAGAGAAGGGACAUGAGGAUCACCCAUGUAGCAA | 93.5 | 122 | – | – |
| CCGUUGGGCUAGAAGGCUCCGGGAGAGCCGCGGAGAGGAUAUAGCACAUGAGGAUCACCCAUGUGGUAUGACCUUAUGUAAUCA | 33.7 | 62.9 | – | – |
| AUGCUUUAUGUAGGAUAUACAUACGGUACGUAUGUAGAAGGACAUGAGGAUCACCCAUGUAAAUUAUUAUUAAAUAUCAUACAU | 8.56 | 12.3 | – | – |
| AAACCACAUGAGGAUCACCCAUGUAAAAAUAUGGGAGGAUAUCGGAAUAAAAUAAAGAAACGAGAAGGCCUAAAAA | – | – | 153 | 35.9 |
| GGAAGCACGACGGAGCUAAGGUAGAAGGAUAUCCACGGCUAUAUCCACAUGAGGAUCACCCAUGUGGAGAAGGUCUAUCUUAAG | 5.51 | 8.8 | – | – |
| GGACAUGUCGUCUACAUGAGGAUCACCCAUGUCGAUAGACAUGAGGAUAUCGAUAAGAAUUGUAUCGAGAAGGUAUGUAGGUCC | – | – | 18.7 | 24.9 |
| GGCGGCGCGGGCCACCGCAGGGCCAGAAGGACAUGAGGAUCACCCAUGUGGCAGGACAGGGCGGUGUAGGAUAUGGCAGGCUGG | 8.35 | 10.6 | – | – |
| GGACGUCACAUGAACAUGAGGAUCACCCAUGUAAAUUCUCAUGAGGAUAUGGUUCCUAAUUGGAACCAGAAGGCAUGGACGUCC | – | – | 1450 | 408 |

| Sequence | apparent Kd [1] [nM] | apparent Kd [2] [nM] | apparent Kd [3] [nM] | apparent Kd [4] [nM] |
| --- | --- | --- | --- | --- |
| AAAUGACAUGAGGAUCACCCAUGUCCACCAAAUGGAGGAUAUUGGACGGCAAAACGUUGUUAAGAAGGCCGAAAUU | – | – | 27.6 | 22.3 |
| UGUAUUAACGGAGGAUAUCGAUAUCAAACAUGAGGAUCACCCAUGUUGAGGAUCACCCAUGUCCAUGAGAAGGCCGGCGUACUU | – | – | 36.2 | 29.4 |
| AGGUGACAUGAGGAUCACCCAUGUGAGGAUAUCUGGAUACUCUUUAUUUUAGAUAUCCAGAGAAGGCACACCCU | 263 | 502 | – | – |
| AAAAAACAUGAGGAUCACCCAUGUAAAAAAAUCGCAGGAUAUACGGUCGCGAAAGCGACCGUAGAAGGGCGAUCCU | – | – | 251 | 94.8 |
| UAGAGCGCUUGAGGAUAUCGUUUUGUGAUGGUACUCAUGCCUGUUACAUGAGGAUCACCCAUGUACGAGAAGGCAGGCCGUUAG | 58.1 | 30.5 | – | – |
| GUCUGGCUAGGAUAUACAUAGUCCACGAGUCGGUUGCCCUGACAUGAGGAUCACCCAUGUAGAAGGAGCGAGAA | 19.4 | 18.6 | – | – |
| CCUUCUCGUGUCAGGAUAUCCACUCAUCGAAAUUAGGAGAAGGGACAUGAGGAUCACCCAUGUAUACAUGCCAG | 73 | 102 | – | – |
| GCUGGGUCAGGAUAUACAAGAUCGAAAGAUCUGUGAAACGAACAUGAGGAUCACCCAUGUAGAAGGGACUGGGC | 20.5 | 33.2 | – | – |
| GGCGUGUUAGGAUAUCGCGGCGGCGGCGUUUGUUGUUGUUGUGAGAAGGAACAUGAGGAUCACCCAUGUGUGCC | 62.7 | 295 | – | – |
| GUGUACAGAGGAUAUAUAUGGGCAUGGAAACAUGCAUCUUCACAUGAGGAUCACCCAUGUAGAAGGCUGUACAC | 143 | 84.6 | – | – |
| UUGAAUUGAAACAUGAGGAUCACCCAUGUGUCAUAAUUGACAUAGGAUAUGUUUAUACUUUUAAAAUAGAAGGAUGACGAUACU | – | – | 13.8 | 11.8 |
| CCUCUGUUAGGAUAUCAAACACUAUCUGCUCCAGAGUUAAGUGAGAAGGGACAUGAGGAUCACCCAUGUAAAAU | 26.9 | 33.7 | – | – |
| GGAGCCGGUACUGAGGAUAUUCAUAUUAAAACAUGAGGAUCACCCAUGUAGGCCAGAAGGCCUUGGGAGAAGGCAGACCAGCUCG | – | – | 391 | 26.7 |
| GUCGUGUUAGGAUAUGGCGGCGGCGGCGUUUGUUGUUGUUGUUAGAAGGAACAUGAGGAUCACCCAUGUAUGAC | 43.4 | 119 | – | – |
| UGUUAAUAUCGAGGAUAUGUCUAGACACAUGAGGAUCACCCAUGUAUGUGUAUAGAAGGCGAUAUUAACAGCAUGUUACAUGCG | – | – | 37.2 | 17.4 |
| GUUAUGCGGCAGGAUAUCCAUCCGCGGUAUGAUGGAGAAGGGCCGACAUGAGGAUCACCCAUGUGCGUCCUAAG | 55.6 | 198 | – | – |
| GCGGUACAUGAGGAUCACCCAUGUCAGGAUAUCCGCUGUUUGUCGAUUGGCAGGCGGUGGAGAAGGGACCUCGC | 97.5 | 98.5 | – | – |
| AAUUUACAGCUAGGAUAUACAUGAGGAUCACCCAUGUAACGAUCGGAUCUUAUGAUCGUGUCCGUGUAGAAGGAGCAAAUAAGA | 6.97 | 7.4 | – | – |
